Laboratory results: ChEMBL document CHEMBL2429814 (J Med Chem, 2013)
Blank lines part the entries; values can stand above or below the compound they belong to. The source made the active and inactive calls. No cut-off for these calls is given here.

Tests used:
[1] = target: T1, Metabotropic glutamate receptor 5 (Homo sapiens, UniProt P41594); experiment: Positive allosteric modulation of human mGluR5
[2] = target: T2, Metabotropic glutamate receptor 5 (Rattus norvegicus, UniProt P31424); experiment: Positive allosteric modulation of rat mGluR5
[3] = target: Metabotropic glutamate receptor 5 (Rattus norvegicus) (UniProt P31424); experiment: Positive allosteric modulation of mGluR5 in rat cortical neurons at 3 uM relative to DHPG
Plasma [4] = experiment: Fraction unbound in human plasma by equilibrium dialysis method; type: ADME, cell-free
Procedure, shortened: (§1)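 Plasma protein binding measured by equilibrium dialysis in human or rat plasma; reported as percent unbound.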

Brain = experiment: Fraction unbound in rat brain; type: ADME, tissue-based
Procedure, shortened: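 Binding to rat brain homogenate used to derive fraction unbound in brain.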

[5] = target: Metabotropic glutamate receptor 8 (Rattus norvegicus) (UniProt P70579); experiment: Potentiation of rat mGluR8 receptor stably expressed in HEK293-GIRK cells assessed as fold shift in glutamate concentration response curve at 10 uM by C2+ mobilization assay relative to control; type: cell-based; details: in the assay text read “thallium flux assay” for “C2+ mobilization assay”
Procedure, shortened: (§2)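 HEK293-GIRK cells expressing the rat mGlu subtype were plated at 15,000 cells/well. Compound at 10 µM, or vehicle, was added, then 140 s later a concentration-response curve of glutamate (L-AP4 for mGlu7) in thallium buffer containing 12 mM thallium sulfate. Thallium flux through GIRK channels was read by fluorescence, and the fold shift of the agonist curve was derived.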

[6] = target: Metabotropic glutamate receptor 7 (Rattus norvegicus) (UniProt P35400); experiment: Potentiation of rat mGluR7 receptor stably expressed in HEK293-GIRK cells assessed as fold shift in […] concentration response curve at 10 uM by […] relative to control; type: cell-based; procedure, shortened: as §2
[7] = target: Metabotropic glutamate receptor 6 (Rattus norvegicus) (UniProt P35349); experiment: Potentiation of rat mGluR6 receptor stably expressed in HEK293-GIRK cells assessed as fold shift in glutamate concentration response curve at 10 uM by C2+ mobilization assay relative to control; type: cell-based; details: in the assay text read “thallium flux assay” for “C2+ mobilization assay”; procedure, shortened: as §2
Cytochrome P450 1A2 = target: T3, Cytochrome P450 1A2 (Homo sapiens, UniProt P05177); experiment: Inhibition of human CYP1A2; type: ADME
T3 sequence (P05177 whole entry): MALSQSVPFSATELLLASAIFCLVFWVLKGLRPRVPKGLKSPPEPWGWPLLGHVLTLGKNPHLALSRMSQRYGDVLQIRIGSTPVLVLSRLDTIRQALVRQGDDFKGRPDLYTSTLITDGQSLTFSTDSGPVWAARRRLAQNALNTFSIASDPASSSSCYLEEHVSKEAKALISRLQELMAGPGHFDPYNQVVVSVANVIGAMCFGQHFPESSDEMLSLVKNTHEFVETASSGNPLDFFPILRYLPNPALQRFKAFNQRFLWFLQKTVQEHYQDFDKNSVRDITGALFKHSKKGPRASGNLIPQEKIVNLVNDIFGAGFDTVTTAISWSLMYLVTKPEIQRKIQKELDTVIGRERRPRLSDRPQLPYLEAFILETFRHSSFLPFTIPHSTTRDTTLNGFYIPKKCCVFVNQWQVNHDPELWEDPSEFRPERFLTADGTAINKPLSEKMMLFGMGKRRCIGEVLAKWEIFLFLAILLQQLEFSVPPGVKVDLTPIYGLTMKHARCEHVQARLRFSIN
Procedure, shortened: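 Inhibition of the human CYP1A2 isoform measured in human liver microsomes; reported as IC50.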

[8] = target: Metabotropic glutamate receptor 2 (Rattus norvegicus) (UniProt P31421); experiment: Potentiation of rat mGluR2 receptor stably expressed in HEK293-GIRK cells assessed as fold shift in glutamate concentration response curve at 10 uM by C2+ mobilization assay relative to control; type: cell-based; details: in the assay text read “thallium flux assay” for “C2+ mobilization assay”; procedure, shortened: as §2
[9] = target: T2, Metabotropic glutamate receptor 5; experiment: Agonist activity at mGlu5R in SC-CA1 synapse of Sprague-Dawley rat hippocampus assessed as induction of long-term depression at 10 uM measured 55 mins post compound washout; type: tissue-based
Procedure, shortened: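 Male Sprague-Dawley rats aged 30–40 days; hippocampal slices at 30–32°C. Bipolar stimulation of Schaffer collaterals near the CA3-CA1 border, recording in CA1 stratum radiatum, baseline intensity 50–60% of maximum. Compound in DMSO, bath-perfused. fEPSP slopes averaged over three sequential responses and normalized to the pre-drug baseline.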

[10] = target: T2, Metabotropic glutamate receptor 5; experiment: Agonist activity at mGlu5R in CA3 pyramidal neurons Sprague-Dawley rat hippocampus assessed as effect on intervent interval relative to control; type: tissue-based
Procedure, shortened: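 Male Sprague-Dawley rats aged 24–30 days; hippocampal slices equilibrated 5–10 min at 30–32°C in a submersion chamber. Recording electrode in the CA3 pyramidal cell body layer. Compound diluted in DMSO and bath-perfused. Spontaneous epileptiform events recorded as field potentials, with inter-event interval normalized to baseline.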

Cytochrome P450 2D6 = Cytochrome P450 2D6 (Homo sapiens, UniProt P10635); experiment: Inhibition of human CYP2D6; type: ADME
Procedure, shortened: (§3)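 Inhibition of individual human CYP isoforms (2C9, 2D6, 3A4) measured in human liver microsomes; IC50 values reported.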

Plasma [11] = experiment: Fraction unbound in rat plasma by equilibrium dialysis method; type: ADME, cell-free; procedure, shortened: as §1
Cytochrome P450 2C9 = Cytochrome P450 2C9 (Homo sapiens, UniProt P11712); experiment: Inhibition of human CYP2C9; type: ADME; procedure, shortened: as §3
[12] = target: Metabotropic glutamate receptor 5 (Rattus norvegicus) (UniProt P31424); experiment: Positive allosteric modulation of rat mGluR5 stably expressed in HEK293 cells assessed as increase in intracellular calcium level by Fluo-4AM dye-based fluorescence assay relative to glutamate; type: functional, cell-based
[13] = target: Metabotropic glutamate receptor 3 (Rattus norvegicus) (UniProt P31422); experiment: Potentiation of rat mGluR3 receptor stably expressed in HEK293-GIRK cells assessed as fold shift in glutamate concentration response curve at 10 uM by C2+ mobilization assay relative to control; type: cell-based; details: in the assay text read “thallium flux assay” for “C2+ mobilization assay”; procedure, shortened: as §2
[14] = Agonist activity at rat mGluR5 S808A mutant stably expressed in HEK293 cells assessed as increase in intracellular calcium level at 1 to 100 uM by Fluo-4AM dye-based fluorescence assay; type: cell-based; details: hek293, 100 µM
[15] = Agonist activity at rat mGluR5 T780A mutant stably expressed in HEK293 cells assessed as increase in intracellular calcium level at 1 to 100 uM by Fluo-4AM dye-based fluorescence assay; type: cell-based; details: hek293, 100 µM
[16] = target: T2, Metabotropic glutamate receptor 5; experiment: Agonist activity at mGlu5R in CA3 pyramidal neurons Sprague-Dawley rat hippocampus assessed as effect on amplitude relative to control; type: tissue-based
[17] = target: Metabotropic glutamate receptor 1 (Rattus norvegicus) (UniProt P23385); experiment: Potentiation of rat mGluR1 receptor stably expressed in HEK293 cells assessed as fold shift in glutamate concentration response curve at 10 uM by […] mobilization assay relative to control; type: cell-based
Procedure, shortened: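 HEK293 cells stably expressing rat mGlu1 were plated at 20,000 cells/well and loaded with Fluo-4AM. Compound at 10 µM final, or vehicle, was added, then a glutamate concentration-response curve 140 s later. Calcium flux was measured as fluorescence increase, and the fold shift of the glutamate curve was derived.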

[18] = target: Metabotropic glutamate receptor 4 (Rattus norvegicus) (UniProt P31423); experiment: Potentiation of rat mGluR4 receptor stably expressed in HEK293-GIRK cells assessed as fold shift in glutamate concentration response curve at 10 uM by C2+ mobilization assay relative to control; type: cell-based; details: in the assay text read “thallium flux assay” for “C2+ mobilization assay”; procedure, shortened: as §2
[19] = target: Metabotropic glutamate receptor 5 (Rattus norvegicus) (UniProt P31424); experiment: Positive allosteric modulation of mGluR5 in rat cortical neurons at 1 uM relative to DHPG
[20] = Agonist activity at rat mGluR5 W784A mutant stably expressed in HEK293 cells assessed as increase in intracellular calcium level at 1 to 100 uM by Fluo-4AM dye-based fluorescence assay; type: cell-based; details: hek293, 100 µM
[21] = target: T2, Metabotropic glutamate receptor 5; experiment: Positive allosteric modulation of rat mGluR5 stably expressed in HEK293 cells assessed as increase in intracellular calcium level by Fluo-4AM dye-based fluorescence assay; type: functional, cell-based
Procedure, shortened: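 HEK293 cells stably expressing rat mGlu5 (low receptor density line), 15,000 cells/well, grown overnight at 37°C/5% CO2. Loaded with Fluo-4AM for 50 min at 37°C in HBSS with 20 mM HEPES, 2.5 mM probenecid, pH 7.4. Triple add: compound, then EC20 glutamate 140 s later, then EC80 glutamate 60 s later. Calcium fluorescence read over time. Values are means of ≥3 independent experiments run in duplicate or triplicate.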

[22] = target: Metabotropic glutamate receptor 5 (Rattus norvegicus) (UniProt P31424); experiment: Potentiation of rat mGluR5 receptor stably expressed in HEK293 cells assessed as fold shift in glutamate concentration response curve at 10 uM relative to control; type: cell-based
Procedure, shortened: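 HEK293 cells stably expressing rat mGlu5 were loaded with Fluo-4AM. Compound at 10 µM, or vehicle, was added, and a glutamate concentration-response curve followed 140 s later. The fold leftward shift of the glutamate curve was read from calcium fluorescence. Values are means of three independent experiments in triplicate.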

[23] = target: T1, Metabotropic glutamate receptor 5; experiment: Positive allosteric modulation of mGluR5 (unknown origin)

T1 sequence (P41594 whole entry): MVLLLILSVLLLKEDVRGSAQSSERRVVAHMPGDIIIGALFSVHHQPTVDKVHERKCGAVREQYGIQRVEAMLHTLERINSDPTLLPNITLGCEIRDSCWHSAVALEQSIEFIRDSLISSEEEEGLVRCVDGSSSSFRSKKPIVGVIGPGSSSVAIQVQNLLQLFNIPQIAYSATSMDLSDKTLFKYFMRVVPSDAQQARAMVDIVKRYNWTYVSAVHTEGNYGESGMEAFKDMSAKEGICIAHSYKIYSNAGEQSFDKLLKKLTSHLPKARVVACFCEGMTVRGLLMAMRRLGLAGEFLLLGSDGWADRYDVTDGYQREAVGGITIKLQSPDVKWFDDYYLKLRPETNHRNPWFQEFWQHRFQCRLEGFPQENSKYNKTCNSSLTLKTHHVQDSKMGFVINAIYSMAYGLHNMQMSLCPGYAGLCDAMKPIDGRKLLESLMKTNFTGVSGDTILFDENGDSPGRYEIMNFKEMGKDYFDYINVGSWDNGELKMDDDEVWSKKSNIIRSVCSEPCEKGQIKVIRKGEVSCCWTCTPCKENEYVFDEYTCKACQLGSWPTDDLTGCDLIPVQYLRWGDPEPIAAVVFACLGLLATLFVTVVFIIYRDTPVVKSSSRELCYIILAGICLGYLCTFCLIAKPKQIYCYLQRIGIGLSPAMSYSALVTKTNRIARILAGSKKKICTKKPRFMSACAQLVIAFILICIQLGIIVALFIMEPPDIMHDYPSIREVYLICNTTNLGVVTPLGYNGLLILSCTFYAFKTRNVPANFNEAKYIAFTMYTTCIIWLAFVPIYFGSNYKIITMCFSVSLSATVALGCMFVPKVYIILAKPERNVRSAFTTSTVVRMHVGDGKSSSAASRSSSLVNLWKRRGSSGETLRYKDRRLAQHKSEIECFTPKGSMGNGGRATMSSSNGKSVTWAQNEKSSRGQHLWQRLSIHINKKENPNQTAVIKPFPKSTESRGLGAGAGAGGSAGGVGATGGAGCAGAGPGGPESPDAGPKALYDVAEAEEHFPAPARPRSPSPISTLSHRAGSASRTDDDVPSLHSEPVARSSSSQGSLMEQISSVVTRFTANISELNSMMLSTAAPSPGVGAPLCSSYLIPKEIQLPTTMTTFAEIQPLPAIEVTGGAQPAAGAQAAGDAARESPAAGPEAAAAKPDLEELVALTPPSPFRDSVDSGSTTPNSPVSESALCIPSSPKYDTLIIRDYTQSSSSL
Metabotropic glutamate receptor 5 (Rattus norvegicus), sequence (P31424 21-1203 limits assumed): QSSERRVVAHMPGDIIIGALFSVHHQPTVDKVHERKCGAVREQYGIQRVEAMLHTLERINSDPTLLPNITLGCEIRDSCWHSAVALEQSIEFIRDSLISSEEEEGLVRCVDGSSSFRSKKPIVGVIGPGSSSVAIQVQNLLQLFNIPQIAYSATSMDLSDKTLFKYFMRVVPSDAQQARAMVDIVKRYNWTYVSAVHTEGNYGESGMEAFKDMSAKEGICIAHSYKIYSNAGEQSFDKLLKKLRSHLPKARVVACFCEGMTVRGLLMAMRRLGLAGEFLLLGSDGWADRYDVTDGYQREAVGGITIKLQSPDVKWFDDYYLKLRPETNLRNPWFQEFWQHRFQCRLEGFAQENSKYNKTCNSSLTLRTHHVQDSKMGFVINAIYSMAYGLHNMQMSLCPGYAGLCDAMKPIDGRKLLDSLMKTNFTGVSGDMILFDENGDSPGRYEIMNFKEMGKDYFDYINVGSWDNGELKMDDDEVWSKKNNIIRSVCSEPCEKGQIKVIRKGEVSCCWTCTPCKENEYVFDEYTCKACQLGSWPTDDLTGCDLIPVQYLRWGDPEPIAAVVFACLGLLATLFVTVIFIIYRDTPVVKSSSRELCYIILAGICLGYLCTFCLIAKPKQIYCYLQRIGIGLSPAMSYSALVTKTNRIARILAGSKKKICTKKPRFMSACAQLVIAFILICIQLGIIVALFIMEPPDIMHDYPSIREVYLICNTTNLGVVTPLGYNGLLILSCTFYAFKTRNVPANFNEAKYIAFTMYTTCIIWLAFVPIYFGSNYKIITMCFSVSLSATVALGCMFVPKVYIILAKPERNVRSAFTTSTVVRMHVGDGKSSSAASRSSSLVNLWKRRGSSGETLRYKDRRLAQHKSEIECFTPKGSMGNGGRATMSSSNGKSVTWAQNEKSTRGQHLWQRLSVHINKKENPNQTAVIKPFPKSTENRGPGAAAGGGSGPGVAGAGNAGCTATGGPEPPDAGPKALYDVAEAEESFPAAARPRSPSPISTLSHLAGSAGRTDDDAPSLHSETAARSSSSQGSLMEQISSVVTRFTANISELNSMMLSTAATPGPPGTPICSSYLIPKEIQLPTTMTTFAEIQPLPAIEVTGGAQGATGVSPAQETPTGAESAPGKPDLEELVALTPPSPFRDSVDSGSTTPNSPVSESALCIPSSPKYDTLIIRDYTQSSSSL
T2 sequence (P31424 whole entry): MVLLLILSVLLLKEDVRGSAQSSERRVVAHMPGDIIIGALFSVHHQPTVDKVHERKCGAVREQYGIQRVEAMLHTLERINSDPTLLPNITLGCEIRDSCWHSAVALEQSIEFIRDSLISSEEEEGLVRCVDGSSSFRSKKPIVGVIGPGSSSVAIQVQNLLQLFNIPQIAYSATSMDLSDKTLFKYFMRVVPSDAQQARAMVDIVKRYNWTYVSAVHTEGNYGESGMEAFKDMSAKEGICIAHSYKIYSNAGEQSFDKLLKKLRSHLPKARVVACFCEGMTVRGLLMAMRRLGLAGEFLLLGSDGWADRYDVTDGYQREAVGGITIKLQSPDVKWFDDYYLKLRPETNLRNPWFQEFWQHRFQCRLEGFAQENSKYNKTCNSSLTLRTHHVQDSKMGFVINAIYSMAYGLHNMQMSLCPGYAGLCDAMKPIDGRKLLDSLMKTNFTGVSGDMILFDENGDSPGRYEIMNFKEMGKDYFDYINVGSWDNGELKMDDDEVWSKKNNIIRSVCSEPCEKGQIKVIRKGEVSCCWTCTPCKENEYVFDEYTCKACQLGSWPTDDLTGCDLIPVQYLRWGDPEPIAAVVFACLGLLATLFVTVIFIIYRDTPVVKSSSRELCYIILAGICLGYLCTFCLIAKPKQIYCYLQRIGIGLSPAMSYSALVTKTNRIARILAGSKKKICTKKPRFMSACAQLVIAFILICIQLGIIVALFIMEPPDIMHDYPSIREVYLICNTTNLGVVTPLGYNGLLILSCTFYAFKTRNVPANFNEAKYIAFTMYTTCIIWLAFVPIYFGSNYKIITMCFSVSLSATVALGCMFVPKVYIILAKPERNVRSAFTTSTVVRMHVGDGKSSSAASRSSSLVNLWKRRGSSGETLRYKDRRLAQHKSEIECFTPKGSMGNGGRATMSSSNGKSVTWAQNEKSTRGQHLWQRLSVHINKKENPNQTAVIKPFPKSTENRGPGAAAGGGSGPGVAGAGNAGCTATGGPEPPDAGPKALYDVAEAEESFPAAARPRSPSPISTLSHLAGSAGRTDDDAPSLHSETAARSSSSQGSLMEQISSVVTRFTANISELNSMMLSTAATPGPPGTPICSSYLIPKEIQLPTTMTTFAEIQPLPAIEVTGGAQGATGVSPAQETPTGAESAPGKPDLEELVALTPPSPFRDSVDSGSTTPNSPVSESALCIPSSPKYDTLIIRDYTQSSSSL
Metabotropic glutamate receptor 4 (Rattus norvegicus), sequence (P31423 whole entry): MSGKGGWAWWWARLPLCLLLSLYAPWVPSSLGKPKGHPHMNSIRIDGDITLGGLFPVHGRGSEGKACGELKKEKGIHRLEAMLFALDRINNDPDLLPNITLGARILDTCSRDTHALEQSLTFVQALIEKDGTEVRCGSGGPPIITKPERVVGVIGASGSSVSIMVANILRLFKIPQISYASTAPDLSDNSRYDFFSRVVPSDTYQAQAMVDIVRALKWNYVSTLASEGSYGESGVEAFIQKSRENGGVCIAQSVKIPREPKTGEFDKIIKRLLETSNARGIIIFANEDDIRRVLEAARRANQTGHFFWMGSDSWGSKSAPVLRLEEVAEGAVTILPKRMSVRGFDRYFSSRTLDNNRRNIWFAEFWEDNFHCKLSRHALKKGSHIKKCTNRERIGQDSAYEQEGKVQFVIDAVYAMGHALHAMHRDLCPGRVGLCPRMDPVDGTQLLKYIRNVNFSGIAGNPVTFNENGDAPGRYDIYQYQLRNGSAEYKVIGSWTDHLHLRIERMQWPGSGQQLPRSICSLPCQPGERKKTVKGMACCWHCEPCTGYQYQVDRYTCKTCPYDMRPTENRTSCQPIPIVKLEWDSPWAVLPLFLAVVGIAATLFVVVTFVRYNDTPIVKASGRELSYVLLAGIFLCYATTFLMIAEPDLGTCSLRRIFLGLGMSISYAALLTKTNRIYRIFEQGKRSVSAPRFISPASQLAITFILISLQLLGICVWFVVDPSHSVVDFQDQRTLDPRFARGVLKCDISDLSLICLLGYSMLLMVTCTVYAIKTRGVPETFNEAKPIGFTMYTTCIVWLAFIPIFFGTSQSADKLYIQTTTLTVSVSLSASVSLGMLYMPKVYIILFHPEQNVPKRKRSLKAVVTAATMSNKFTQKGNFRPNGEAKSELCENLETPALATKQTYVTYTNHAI
Cytochrome P450 2D6, sequence (P10635 whole entry, canonical isoform): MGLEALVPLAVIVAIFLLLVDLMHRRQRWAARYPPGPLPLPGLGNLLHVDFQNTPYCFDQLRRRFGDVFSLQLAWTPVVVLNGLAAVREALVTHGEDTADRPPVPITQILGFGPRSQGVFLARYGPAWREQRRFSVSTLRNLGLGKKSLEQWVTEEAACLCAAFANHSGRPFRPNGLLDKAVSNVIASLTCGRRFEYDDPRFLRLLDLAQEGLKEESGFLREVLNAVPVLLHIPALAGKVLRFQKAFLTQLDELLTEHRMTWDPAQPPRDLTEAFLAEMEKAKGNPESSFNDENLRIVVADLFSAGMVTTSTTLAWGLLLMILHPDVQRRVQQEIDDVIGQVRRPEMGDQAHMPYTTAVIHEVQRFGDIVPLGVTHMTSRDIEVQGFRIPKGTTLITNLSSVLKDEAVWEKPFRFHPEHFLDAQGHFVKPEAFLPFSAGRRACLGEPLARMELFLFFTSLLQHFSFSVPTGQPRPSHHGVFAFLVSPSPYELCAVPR

Structure (SMILES): CC(C)(C)c1nnc2n1CC[C@H](c1nc(-c3ccc(F)cc3)no1)C2
- EC50 [1]: 52 nM
- EC50 [2]: 42 nM
- fold change (FC) [3]: 2.8

Structure (SMILES): CC1(NC(=O)c2ccc(C#Cc3cccc(F)c3)cn2)COC1
- Fu (Plasma [4]): 3.5%
- Fu (Brain): 1.6%
- Activity [5]: inactive
- Activity [6]: inactive
- Activity [7]: inactive
- IC50 (Cytochrome P450 1A2): 5300 nM
- Activity [8]: inactive
- Activity [9]: 100.3%
- Activity [10]: 127.9%
- IC50 (Cytochrome P450 2D6): > 30000 nM
- Fu (Plasma [11]): 3.6%
- IC50 (Cytochrome P450 2C9): > 30000 nM
- Efficacy [12]: 45.5%
- Activity [13]: inactive
- Activity [14]: Active
- Activity [15]: Not Active
- Activity [16]: 101.2%
- Activity [17]: inactive
- Activity [18]: inactive

Structure (SMILES): CC(C)NC(=O)c1ccc(C#Cc2ccncc2)cn1
- EC50 [1]: 33 nM
- fold change (FC) [19]: 2
- EC50 [2]: 24 nM

Structure (SMILES): C[C@@H](NC(=O)c1ccc(C#Cc2ccccn2)cn1)C(C)(C)O
- Activity [20]: Active
- EC50 ([21]; read-out: EC50): 41.3 nM
- EC50 ([21]; read-out: pEC50 (converted)): 93.3 nM
- fold change (FC) [22]: 1.7
- Efficacy [12]: 57.5%
- Activity [15]: Not Active

- EC50 [23]: 2600 nM
Structure (SMILES): Fc1cccc(/C=N/N=C/c2cccc(F)c2)c1
